Experimental data as given in PMC4684756 (Nature immunology, 2015).
“Also recorded” adds a separate entry of the source.

Assays:
CD8+ 42F3 T cells = assay: IL-2 release dose response of CD8+ 42F3 T cells to peptide-pulsed APCs; assay type: cell-based, murine; details: for maximal IL-2 response (high / medium / low): transduced CD8+ 42F3 cells, among CD8-dependent agonists; for IL-2 agonist character (in words): titrated IL-2 response in CD8+ 42F3 T cells
Summary of the method: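 Murine 58−/− hybridoma (TCRα−β−) expressing CD8αβ, retrovirally transduced with 42F3 TCR, co-cultured 1:1 with LM1.8-L^dW97R APCs (5x10⁴ cells; grown in RPMI/10% FBS) and titrated peptide for 20 h at 37°C. Peptide stocks were 50mM in DMSO, diluted in RPMI. IL-2 in supernatants was measured by HRP-colorimetric ELISA. EC50 and Emax came from the titration curves.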

[1] = molecular target: p4B10 / H-2L^d mini-MHC m31r (murine); assay: SPR
[2] = molecular target: pCPA12 / H-2L^d mini-MHC m31r (murine); assay: SPR
[3] = molecular target: pCPB7 / H-2L^d mini-MHC m31r (murine); assay: SPR
[4] = molecular target: pCPB9 / H-2L^d mini-MHC m31r (murine); assay: SPR
[5] = molecular target: pCPC5 / H-2L^d mini-MHC m31r (murine); assay: SPR
[6] = molecular target: pCPE3 / H-2L^d mini-MHC m31r (murine); assay: SPR

For FLSPFWFDI [p5E8], the “maximal IL-2 response (high / medium / low)” value (CD8+ 42F3 T cells) was “high”.
With MPAGRPWDL [pCPE3] the “IL-2 agonist character (in words)” value (CD8+ 42F3 T cells) was “weak agonist; also recorded: partial agonist”.
42F3 TCR was tested, and the Kd [1] was 10 µM, the koff [1] was > 0.5 s⁻¹ and the Kd [2] was 2 µM. The koff [2] was 0.0579 s⁻¹, the kon [2] was 31400 M⁻¹ s⁻¹ and the koff [3] was 0.0579 s⁻¹. For the same substance, the kon [3] was 495000 M⁻¹ s⁻¹, the koff [4] was 0.0668 s⁻¹ and the Kd [5] was 1 µM. It also gave a koff [5] of 0.197 s⁻¹, a Kd [6] of 0.7 µM and a koff [6] of 0.166 s⁻¹. It also gave a kon [6] of 58600 M⁻¹ s⁻¹.
For VPYMAEFGM [pCPA12], the “IL-2 agonist character (in words)” value (CD8+ 42F3 T cells) was “partial IL-2 responses; also recorded: partial agonist” and the “maximal IL-2 response (high / medium / low)” value (CD8+ 42F3 T cells) was “medium”.
SPAPRPLDL [pCPC5] was tested, and the “IL-2 agonist character (in words)” value (CD8+ 42F3 T cells) was “partial IL-2 responses; also recorded: partial agonist”.
